Results published in ChEMBL document CHEMBL1138748, “A prodrug approach toward the development of water soluble fluoroquinolones and structure--activity relationships of quinoline-3-carboxylic acids” (2004).
Converted amounts (≈) assume the structure as drawn.

Tests used:
Assay type in all cases: functional
Staphylococcus aureus [1] = test: Antibacterial activity against Staphylococcus aureus strain St au 29213
How it was run: (§1)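 Broth microdilution MIC run to NCCLS standards: serial 2-fold dilutions in cation-adjusted Mueller–Hinton broth, inoculum ~5 × 10^5 CFU/mL, incubated 35 °C for 18–24 h. Trays were read by eye, and the MIC was taken as the lowest concentration giving complete growth inhibition (no visible turbidity).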

Pseudomonas aeruginosa = test: Antibacterial activity against Pseudomonas aeruginosa strain 27853; how it was run: as §1
Enterococcus faecalis = test: Antibacterial activity against Enterococcus faecalis strain 29212; how it was run: as §1
Escherichia coli = test: Antibacterial activity against Escherichia coli strain 25922; how it was run: as §1
Staphylococcus aureus [2] = test: Antibacterial activity against Staphylococcus aureus strain St au 33591 MRSA; how it was run: as §1

| SMILES | MIC (Staphylococcus aureus [1]) | MIC (Pseudomonas aeruginosa) | MIC (Enterococcus faecalis) | MIC (Escherichia coli) | MIC (Staphylococcus aureus [2]) |
| --- | --- | --- | --- | --- | --- |
| C[C@@H]1C[C@H](N)CN1c1cc2c(cc1F)c(=O)c(C(=O)O)cn2-c1ccc(O)cc1 | 0.78 µg/mL (≈ 1.96 µM) | 50 µg/mL (≈ 126 µM) | 12.5 µg/mL (≈ 31.5 µM) | 3.13 µg/mL (≈ 7.88 µM) | 0.78 µg/mL (≈ 1.96 µM) |
| COc1c(N2C[C@@H](C)[C@@H](C)C2)c(F)cc2c(=O)c(C(=O)O)cn(-c3ccc(O)cc3)c12 | 0.78 µg/mL (≈ 1.83 µM) | 3.13 µg/mL (≈ 7.34 µM) | 6.25 µg/mL (≈ 14.7 µM) | 0.78 µg/mL (≈ 1.83 µM) | 0.78 µg/mL (≈ 1.83 µM) |
| CN1CCCC2CN(c3cc4c(cc3F)c(=O)c(C(=O)O)cn4-c3ccc(O)cc3)CC21 (stereo not given) | 0.2 µg/mL (≈ 0.457 µM) | 6.25 µg/mL (≈ 14.3 µM) | 3.13 µg/mL (≈ 7.15 µM) | 0.2 µg/mL (≈ 0.457 µM) | 0.4 µg/mL (≈ 0.914 µM) |
| CN1CCC2CN(c3nc4c(cc3F)c(=O)c(C(=O)O)cn4-c3ccc(O)cc3)CC21 (stereo not given) | 0.2 µg/mL (≈ 0.471 µM) | 6.25 µg/mL (≈ 14.7 µM) | 1.56 µg/mL (≈ 3.68 µM) | 0.1 µg/mL (≈ 0.236 µM) | 0.2 µg/mL (≈ 0.471 µM) |
| C[C@H]1CN(c2cc3c(cc2F)c(=O)c(C(=O)O)cn3-c2ccc(O)cc2)C[C@H]1N | 0.2 µg/mL (≈ 0.503 µM) | 1.56 µg/mL (≈ 3.93 µM) | 1.56 µg/mL (≈ 3.93 µM) | 0.2 µg/mL (≈ 0.503 µM) | 0.2 µg/mL (≈ 0.503 µM) |
| N[C@@H]1[C@H]2CN(c3nc4c(cc3F)c(=O)c(C(=O)O)cn4-c3ccc(O)cc3)C[C@@H]12 | 0.2 µg/mL (≈ 0.505 µM) | 0.78 µg/mL (≈ 1.97 µM) | 0.78 µg/mL (≈ 1.97 µM) | 0.1 µg/mL (≈ 0.252 µM) | 0.2 µg/mL (≈ 0.505 µM) |
| N[C@@H]1CN(c2nc3c(cc2F)c(=O)c(C(=O)O)cn3-c2ccc(O)cc2)CC12CC2 | 1.56 µg/mL (≈ 3.8 µM) | 3.13 µg/mL (≈ 7.63 µM) | 25 µg/mL (≈ 60.9 µM) | 1.56 µg/mL (≈ 3.8 µM) | 1.56 µg/mL (≈ 3.8 µM) |
| C[C@@H]1CN(c2cc3c(cc2F)c(=O)c(C(=O)O)cn3-c2ccc(O)cc2)C[C@H](C)N1 | 0.2 µg/mL (≈ 0.486 µM) | 3.13 µg/mL (≈ 7.61 µM) | 3.13 µg/mL (≈ 7.61 µM) | 0.1 µg/mL (≈ 0.243 µM) | 0.4 µg/mL (≈ 0.972 µM) |
| N[C@@H]1[C@H]2CN(c3cc4c(cc3F)c(=O)c(C(=O)O)cn4-c3ccc(O)cc3)C[C@@H]12 | 0.1 µg/mL (≈ 0.253 µM) | 3.13 µg/mL (≈ 7.92 µM) | 1.56 µg/mL (≈ 3.95 µM) | 0.2 µg/mL (≈ 0.506 µM) | 0.1 µg/mL (≈ 0.253 µM) |
| COc1c(N2CC3CCCN(C)C3C2)c(F)cc2c(=O)c(C(=O)O)cn(-c3ccc(O)cc3)c12 (stereo not given) | 0.78 µg/mL (≈ 1.67 µM) | 6.25 µg/mL (≈ 13.4 µM) | 12.5 µg/mL (≈ 26.7 µM) | 0.4 µg/mL (≈ 0.856 µM) | 1.56 µg/mL (≈ 3.34 µM) |
| N[C@@H]1CCC[C@@H]2CN(c3nc4c(cc3F)c(=O)c(C(=O)O)cn4-c3ccc(O)cc3)C[C@@H]21 | 0.4 µg/mL (≈ 0.912 µM) | 6.25 µg/mL (≈ 14.3 µM) | 3.13 µg/mL (≈ 7.14 µM) | 3.13 µg/mL (≈ 7.14 µM) | 0.4 µg/mL (≈ 0.912 µM) |
| C[C@H](N)[C@H]1CCN(c2cc3c(cc2F)c(=O)c(C(=O)O)cn3-c2ccc(O)cc2)C1 | 0.4 µg/mL (≈ 0.972 µM) | 25 µg/mL (≈ 60.8 µM) | 3.13 µg/mL (≈ 7.61 µM) | 1.56 µg/mL (≈ 3.79 µM) | 0.78 µg/mL (≈ 1.9 µM) |
| N[C@H]1CN(c2cc3c(cc2F)c(=O)c(C(=O)O)cn3-c2ccc(O)cc2)CC12CC2 | 0.4 µg/mL (≈ 0.977 µM) | 6.25 µg/mL (≈ 15.3 µM) | 6.25 µg/mL (≈ 15.3 µM) | 0.78 µg/mL (≈ 1.91 µM) | 0.78 µg/mL (≈ 1.91 µM) |
| C[C@@H]1CN(c2nc3c(cc2F)c(=O)c(C(=O)O)cn3-c2ccc(O)cc2)C[C@H]1N | 0.4 µg/mL (≈ 1 µM) | 0.78 µg/mL (≈ 1.96 µM) | 1.56 µg/mL (≈ 3.92 µM) | 0.4 µg/mL (≈ 1 µM) | 0.4 µg/mL (≈ 1 µM) |
| C[C@H](N)[C@@H]1CCN(c2cc3c(cc2F)c(=O)c(C(=O)O)cn3-c2ccc(O)cc2)C1 | 0.4 µg/mL (≈ 0.972 µM) | 25 µg/mL (≈ 60.8 µM) | 6.25 µg/mL (≈ 15.2 µM) | 1.56 µg/mL (≈ 3.79 µM) | 0.4 µg/mL (≈ 0.972 µM) |
| COc1c(N2C[C@@H](N)C3(CC3)C2)c(F)cc2c(=O)c(C(=O)O)cn(-c3ccc(O)cc3)c12 | 0.78 µg/mL (≈ 1.77 µM) | 3.13 µg/mL (≈ 7.12 µM) | 6.25 µg/mL (≈ 14.2 µM) | 0.4 µg/mL (≈ 0.91 µM) | 0.78 µg/mL (≈ 1.77 µM) |
| C[C@@H](N)[C@H]1CCN(c2cc3c(cc2F)c(=O)c(C(=O)O)cn3-c2ccc(O)cc2)C1 | 1.56 µg/mL (≈ 3.79 µM) | 50 µg/mL (≈ 122 µM) | 25 µg/mL (≈ 60.8 µM) | 3.13 µg/mL (≈ 7.61 µM) | 1.56 µg/mL (≈ 3.79 µM) |
| COc1c(N2C[C@@H](C)N[C@@H](C)C2)c(F)cc2c(=O)c(C(=O)O)cn(-c3ccc(O)cc3)c12 | 3.13 µg/mL (≈ 7.09 µM) | 50 µg/mL (≈ 113 µM) | 50 µg/mL (≈ 113 µM) | 1.56 µg/mL (≈ 3.53 µM) | 6.25 µg/mL (≈ 14.2 µM) |
| C[C@H](N)[C@H]1CCN(c2nc3c(cc2F)c(=O)c(C(=O)O)cn3-c2ccc(O)cc2)C1 | 0.78 µg/mL (≈ 1.89 µM) | 3.13 µg/mL (≈ 7.59 µM) | 3.13 µg/mL (≈ 7.59 µM) | 3.13 µg/mL (≈ 7.59 µM) | 0.78 µg/mL (≈ 1.89 µM) |
| NCC1CCN(c2cc3c(cc2F)c(=O)c(C(=O)O)cn3-c2ccc(O)cc2)C1 (stereo not given) | 0.4 µg/mL (≈ 1.01 µM) | 25 µg/mL (≈ 62.9 µM) | 6.25 µg/mL (≈ 15.7 µM) | 1.56 µg/mL (≈ 3.93 µM) | 0.78 µg/mL (≈ 1.96 µM) |
| O=C(O)c1cn(-c2ccc(O)cc2)c2cc(N3CC4CCCNC4C3)c(F)cc2c1=O (stereo not given) | 0.4 µg/mL (≈ 0.945 µM) | 6.25 µg/mL (≈ 14.8 µM) | 3.13 µg/mL (≈ 7.39 µM) | 1.56 µg/mL (≈ 3.68 µM) | 0.4 µg/mL (≈ 0.945 µM) |
| CC1CNCCN1c1nc2c(cc1F)c(=O)c(C(=O)O)cn2-c1ccc(O)cc1 (stereo not given) | 0.78 µg/mL (≈ 1.96 µM) | 6.25 µg/mL (≈ 15.7 µM) | 6.25 µg/mL (≈ 15.7 µM) | 0.78 µg/mL (≈ 1.96 µM) | 0.78 µg/mL (≈ 1.96 µM) |
| NC1CCN(c2nc3c(cc2F)c(=O)c(C(=O)O)cn3-c2ccc(O)cc2)C1 (stereo not given) | 0.78 µg/mL (≈ 2.03 µM) | 1.56 µg/mL (≈ 4.06 µM) | > 50 µg/mL | 1.56 µg/mL (≈ 4.06 µM) | 0.78 µg/mL (≈ 2.03 µM) |
